Screening results: PubChem BioAssay, Broad Institute
MITF TRPM1 HTS – activators of MITF-driven TRPM1 promoter reporter, primary screen, cell-based, SK-MEL-5, luciferase, single point. SK-MEL-5 TRPM1-promoter luciferase, 24 h; % of positive control, neutral wells = 0. activation, % at 12.5 µM. 300,000 tested, 0.75% active;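 active means mean activation of at least 80% with every replicate also reaching 80%; inconclusive means mean reaches 80% but some replicate falls short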
Wnt act – Wnt/beta-catenin pathway activators, primary screen, cell-based, plate reader, single point; AID 743398, 2014; Wnt/beta-catenin reporter cell assay, activator; activation, % at 9.35 µM; 300,000 tested, 1.2% active; in the data active means activation above about 30%, passing the limit was not always enough; inconclusive means no clear call, values can overlap the other calls
Cneo AK release – Cryptococcus neoformans cell lysis inducers, primary screen, AK release luminescence, single concentration; C. neoformans lysis, adenylate kinase release luminescence, 4 h; normalised: neutral wells 0, clomiphene wells 100; lysis activity, % at 15 µM; AID 651654, 2012; 360,000 tested, 0.2% active;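 active means mean lysis activity across replicates of at least 80%, whatever share of replicates individually reach that level; inactive means mean lysis activity below 80%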
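Assay system: log-phase C. neoformans yeast / Quantity: yeast cell density of 5 × 10^6 cells/mL / Medium: fresh YPD growth medium / Compound: single dose / Timing: static 4 h at 37 °C with compound, 1 h detection / Measured by: adenylate kinase release luminescence / Read-out: lysis from increased AK signal / Benchmarks: Clomiphene as positive lysis control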
ERAP1 inh – human ERAP1 aminopeptidase inhibitors, primary screen, biochemical, single point, plate reader; Endoplasmic reticulum aminopeptidase 1 (Homo sapiens), Q9NZ08; 340,000 tested, 0.15% active; recombinant ERAP1, Leu-AMC fluorescence, 60 min; inhibition, % at 10.7 µM; AID 652197, 2013;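 active means mean replicate inhibition of at least 30%, or all replicates individually reaching that 30% level; inactive means mean below 30% and not every replicate reaching it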
Target sequence (Q9NZ08 whole entry, looked up): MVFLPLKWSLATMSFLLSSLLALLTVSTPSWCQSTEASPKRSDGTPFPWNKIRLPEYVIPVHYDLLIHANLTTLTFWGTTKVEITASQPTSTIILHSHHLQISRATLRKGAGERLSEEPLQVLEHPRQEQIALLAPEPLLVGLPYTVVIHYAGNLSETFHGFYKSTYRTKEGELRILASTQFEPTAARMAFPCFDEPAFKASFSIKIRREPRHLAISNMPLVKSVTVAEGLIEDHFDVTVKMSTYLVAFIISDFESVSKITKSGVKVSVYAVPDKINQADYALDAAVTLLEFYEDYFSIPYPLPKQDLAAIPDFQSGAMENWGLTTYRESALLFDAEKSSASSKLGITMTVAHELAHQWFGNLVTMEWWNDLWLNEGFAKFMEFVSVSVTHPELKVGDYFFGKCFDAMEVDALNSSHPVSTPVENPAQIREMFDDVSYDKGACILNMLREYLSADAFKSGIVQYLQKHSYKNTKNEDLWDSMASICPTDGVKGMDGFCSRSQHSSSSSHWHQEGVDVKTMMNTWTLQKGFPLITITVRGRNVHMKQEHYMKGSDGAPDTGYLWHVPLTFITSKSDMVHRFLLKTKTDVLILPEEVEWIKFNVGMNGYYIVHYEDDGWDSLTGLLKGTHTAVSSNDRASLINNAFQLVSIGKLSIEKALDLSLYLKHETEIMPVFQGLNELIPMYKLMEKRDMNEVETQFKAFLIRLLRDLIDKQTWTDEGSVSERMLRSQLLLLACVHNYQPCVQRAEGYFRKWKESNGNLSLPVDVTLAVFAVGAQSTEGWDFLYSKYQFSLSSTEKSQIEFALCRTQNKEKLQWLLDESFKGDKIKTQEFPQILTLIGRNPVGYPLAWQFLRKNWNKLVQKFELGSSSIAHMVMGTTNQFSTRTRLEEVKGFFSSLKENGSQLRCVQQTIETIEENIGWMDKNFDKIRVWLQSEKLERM
esBAF inh – Bmi1 luciferase reporter increase in mESCs, primary screen, esBAF inhibitor project, mouse ES cells, Bmi1 luciferase knock-in, single point. 350,000 tested, 2% active. reporter increase, % at 12.5 µM. 24 h; 100% = twice the neutral-well signal; in the data active means activation above about 40%; inconclusive means no clear call, values can overlap the other calls;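 further: a rise in the Bmi1 reporter signal indicates esBAF inhibition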
Env fusion inh – inhibitors of HIV-1 Env-driven cell-cell fusion, primary screen, HeLa-JRFL effector, CEM21 target cells, luciferase | inhibition, % at 12.3 µM | 360,000 tested, 1.1% active;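 active means mean replicate inhibition score of at least 50 and every replicate individually at or above 50; inconclusive means only one of the two criteria met; inactive means mean below 50 and not all replicates reaching 50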
Numbers stand for hits; 0 = inactive; ? = inconclusive; - = no result given; [ ] = remark or other dose. Shown are actives, neighbours in structure and some others; about 3.5% of the full set was active somewhere.

SMILES | MITF TRPM1 HTS | Wnt act | Cneo AK release | ERAP1 inh | esBAF inh | Env fusion inh
CCCCOC(=O)C[N+](C)(C)CCOC1CC2CCC1(C)C2(C)C (stereo unspecified) | 0 | 0 | 0 | 0 | 0 | 103
N#C/C(=C1/CCCCCN1)c1nc2ccccc2[nH]1 | 0 | - | 0 | - | 50 | -
COc1ccccc1NC(=O)N[C@@H]1C=C[C@H](CC(=O)NCc2ccc(Cl)c(Cl)c2)O[C@@H]1CO | - | - | 0 | 0 | 0 | 74[16.7 µM]
CCCC#Cc1ccc([C@H]2[C@@H](CO)N3C(=O)CN(C(=O)Nc4ccccc4)C[C@@H]23)cc1 | - | - | - | 0 | - | -
Cc1c(-c2ccccc2)nnn1-c1ccc(F)c(Cl)c1 | - | 0 | - | 0 | - | 0
C[C@@H](NC(=O)C[C@H]1CC[C@@H](NS(=O)(=O)c2cccc(F)c2)[C@H](CO)O1)c1ccccc1 | - | - | 0 | 0 | 0 | -
CCCn1cnc2c(SCc3ccccc3Cl)nc(N)nc21 | 0 | 0 | 0 | 0 | 48.0 | 0
CN1C=CC=C/C1=C1/N=C(c2ccccc2)OC1=O | 0 | 0 | - | - | 0 | 0
CC(C)Oc1cccc(C(=O)Nc2ccc(Br)cc2F)c1 | 101 | 0 | - | 0 | - | -
Cc1ccc(S(=O)(=O)N(C)C[C@@H]2Oc3cc(Br)ccc3S(=O)(=O)N([C@H](C)CO)C[C@H]2C)cc1 | - | - | 0 | 0 | 0 | 0
O=C(C[C@@H]1C[C@@H]2c3cc(NC(=O)Cc4ccncc4)ccc3O[C@@H]2[C@H](CO)O1)NCCc1ccccc1 | - | - | 0 | 0 | 0 | 0
CCc1nnc(NC(=O)Nc2ccccc2OC)s1 | 135 | 0 | 0 | - | ? | 0
Cc1noc(C)c1S(=O)(=O)Nc1ccc2c(c1)C(=O)N([C@@H](C)CO)C[C@H](C)[C@H](CN(C)Cc1ccc3c(c1)OCO3)OCCCC[C@H](C)O2 | - | - | 0 | 0 | 0 | 0
C[C@@H]1CN([C@@H](C)CO)S(=O)(=O)c2ccc(-c3ccncc3)cc2O[C@@H]1CN(C)C(=O)CN(C)C | - | - | 0 | 0 | 0 | 0
O=C(NCc1ccccc1)c1cc(C2CCCCN2S(=O)(=O)Cc2ccccc2)on1 (stereo unspecified) | - | 0 | 0 | 0 | 0 | 0
CCCNC(=O)Nc1ccc2c(c1)C(=O)N(C)C[C@H](OC)[C@@H](C)CN(Cc1cccnc1)[C@@H](C)CO2 | - | - | 0 | 0 | 0 | -
CCC(C)c1ccc(NC(=O)NCc2cccnc2)cc1 (stereo unspecified) | 0 | 0 | 0 | 0 | 0 | 0
O=C(CCN1CCCCC1)NCC[C@@H]1CC[C@@H](NC(=O)Nc2ccc(Cl)cc2)[C@H](CO)O1 | - | - | 0 | 0 | 0 | 0
CC(=O)Cc1nsc(NC(=O)c2cccc(F)c2)n1 | 0 | - | - | 0 | 61 | 0
Clc1ccc(CSc2ccc(-c3ccccn3)nn2)cc1 | 0 | 0 | 0 | 0 | 0 | 0
COc1ccc(C(=S)Nc2ccc(N(C)C)cc2)cc1 | 0 | 68 | 0 | - | 0 | 0
O=C(C[C@@H]1CC[C@@H]2[C@H](COC[C@@H](O)CN2C(=O)c2ccccc2F)O1)NCc1ccc(Cl)c(Cl)c1 | - | - | 0 | 0 | 0 | 0
N#C/C(=C\c1ccc(N2CCCCC2)o1)C(N)=O | 0 | 0 | - | 0 | - | 56.8
C[C@@H]1CN([C@@H](C)CO)C(=O)Cc2cc(NC(=O)CCC(F)(F)F)ccc2O[C@H]1CN(C)Cc1ccc(C(=O)O)cc1 | - | - | - | 0 | - | -
CC1(C(=O)NCc2ccccc2)CCC(=O)N1C1CCN(Cc2ccccc2)CC1 (stereo unspecified) | - | 0 | - | 0 | - | ?
SMILES | MITF TRPM1 HTS | Wnt act | Cneo AK release | ERAP1 inh | esBAF inh | Env fusion inh
O=C(NCCc1ccc(Cl)cc1)c1ccc2c(c1)OCO2 | 0 | 37 | 0 | 0 | - | 0
CC(=O)Nc1nc2cc3c(cc2s1)OCO3 | - | 0 | 0 | 0 | 57 | 0
CC(C)NC(=O)Nc1ccc2c(c1)CC(=O)N([C@H](C)CO)C[C@@H](C)[C@@H](CN(C)Cc1ccc(Oc3ccccc3)cc1)O2 | - | - | 104.7 | 0 | 0 | -
CO[C@@H]1CN(C)C(=O)c2ccc(NC(=O)C3CCCC3)cc2OC[C@H](C)NC[C@H]1C | - | - | 0 | 0 | 0 | -
COc1ccc(S(=O)(=O)Nc2ccc3c(c2)CC(=O)N([C@H](C)CO)C[C@H](C)[C@H](CN(C)S(=O)(=O)c2ccccc2)O3)cc1 | - | - | 0 | - | 0 | 83.6[16.7 µM]
CO[C@H]1CN(C)C(=O)c2cc(NC(=O)C3CCCC3)ccc2OC[C@@H](C)N(CCC(F)(F)F)C[C@H]1C | - | - | 0 | 0 | 0 | -
O=C(C1CCCCC1)N1CC(=O)N2[C@@H](CO)[C@@H](c3ccc(Br)cc3)[C@@H]2C1 | - | - | - | 0 | - | -
CC(C)Cn1cnc2c(SCc3ccccn3)nc(N)nc21 | 0 | 0 | 0 | 0 | 0 | 0
Cc1ccc(C)c(N=Nc2nc3ccccc3n2C)c1 | 0 | - | 0 | - | 41 | -
